Assay results taken from ChEMBL document CHEMBL2169869, “Assay and inhibition of diacylglycerol lipase activity” (Bioorg Med Chem Lett, 2012).
pIC50: −log10 of the molar value. Active and inactive are the calls of the source. The calls are words filed in the database; no cut-off is given here.

How the values were obtained:
[1] = biological target: T1, Fatty-acid amide hydrolase 1 (Rattus norvegicus, UniProt P97612); experiment: Inhibition of rat histidine tagged FAAH expressed in Escherichia coli by coumarin ester substrate fluorescence assay
T1 sequence (P97612 whole entry): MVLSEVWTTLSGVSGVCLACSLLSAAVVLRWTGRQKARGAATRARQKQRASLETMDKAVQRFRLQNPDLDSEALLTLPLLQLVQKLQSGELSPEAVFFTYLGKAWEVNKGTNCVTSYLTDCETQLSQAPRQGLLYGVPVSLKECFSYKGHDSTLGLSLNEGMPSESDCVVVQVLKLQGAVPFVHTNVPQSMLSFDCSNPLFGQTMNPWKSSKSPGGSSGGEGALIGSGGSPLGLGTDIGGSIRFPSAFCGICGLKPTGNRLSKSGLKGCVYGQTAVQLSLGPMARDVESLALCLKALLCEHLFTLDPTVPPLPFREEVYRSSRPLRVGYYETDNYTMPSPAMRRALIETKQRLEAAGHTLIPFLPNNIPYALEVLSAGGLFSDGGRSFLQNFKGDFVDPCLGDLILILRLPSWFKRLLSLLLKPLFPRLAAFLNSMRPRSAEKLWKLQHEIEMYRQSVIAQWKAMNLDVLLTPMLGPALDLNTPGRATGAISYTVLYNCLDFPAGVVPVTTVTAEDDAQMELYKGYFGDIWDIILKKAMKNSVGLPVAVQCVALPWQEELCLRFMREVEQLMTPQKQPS

[2] = biological target: T2, Diacylglycerol lipase-alpha (Homo sapiens) (UniProt Q9Y4D2); experiment: Inhibition of human DAGLalpha expressed in HEK293T cell membrane using [14C]SAG substrate at 10 uM using JZL184 pretreated protein in detergent free solution by […]; type: cell-based; settings: HEK-293T
T2 sequence (whole entry): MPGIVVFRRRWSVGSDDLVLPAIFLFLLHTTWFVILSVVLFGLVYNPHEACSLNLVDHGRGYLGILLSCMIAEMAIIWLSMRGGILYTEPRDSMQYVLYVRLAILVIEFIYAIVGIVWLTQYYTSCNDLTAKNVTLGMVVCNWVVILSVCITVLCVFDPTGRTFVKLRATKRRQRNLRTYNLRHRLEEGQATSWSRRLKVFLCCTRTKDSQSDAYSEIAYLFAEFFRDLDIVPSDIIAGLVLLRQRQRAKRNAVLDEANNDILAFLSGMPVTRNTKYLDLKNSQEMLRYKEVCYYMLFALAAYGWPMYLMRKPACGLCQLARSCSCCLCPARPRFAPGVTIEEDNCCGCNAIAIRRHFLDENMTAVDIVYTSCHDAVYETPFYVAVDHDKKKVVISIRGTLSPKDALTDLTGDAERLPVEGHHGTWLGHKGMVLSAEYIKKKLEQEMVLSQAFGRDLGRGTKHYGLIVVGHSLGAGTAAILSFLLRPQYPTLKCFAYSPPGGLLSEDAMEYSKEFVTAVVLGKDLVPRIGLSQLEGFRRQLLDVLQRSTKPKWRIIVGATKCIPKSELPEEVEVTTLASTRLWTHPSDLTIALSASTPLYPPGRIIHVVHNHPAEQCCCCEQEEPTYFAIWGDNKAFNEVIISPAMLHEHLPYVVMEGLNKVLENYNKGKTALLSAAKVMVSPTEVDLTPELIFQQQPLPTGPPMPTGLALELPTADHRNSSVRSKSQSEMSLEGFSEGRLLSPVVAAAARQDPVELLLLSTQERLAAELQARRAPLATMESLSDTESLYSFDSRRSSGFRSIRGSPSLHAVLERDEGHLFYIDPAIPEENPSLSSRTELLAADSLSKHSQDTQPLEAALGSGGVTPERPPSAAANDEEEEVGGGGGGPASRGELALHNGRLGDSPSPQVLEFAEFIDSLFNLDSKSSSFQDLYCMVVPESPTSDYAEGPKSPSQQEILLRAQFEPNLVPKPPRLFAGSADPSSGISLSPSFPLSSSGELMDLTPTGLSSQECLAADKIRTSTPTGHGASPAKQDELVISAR

[3] = biological target: T2, Diacylglycerol lipase-alpha (Homo sapiens); experiment: Inhibition of human DAGLalpha expressed in HEK293T cell membrane using [14C]SAG substrate at 10 uM in detergent free solution by […]; type: cell-based; settings: HEK-293T
[4] = biological target: T3, Fatty-acid amide hydrolase 1 (Rattus norvegicus) (UniProt P97612); experiment: Inhibition of rat histidine tagged FAAH expressed in Escherichia coli at 10 uM by coumarin ester substrate fluorescence assay
T3 sequence (whole entry): T1 sequence (P97612 whole entry)

[5] = tested on: Bacteria; experiment: Inhibition of bacterial lipoprotein lipase at 10 uM by FRET assay
[6] = biological target: T2, Diacylglycerol lipase-alpha (Homo sapiens); experiment: Inhibition of human DAGLalpha expressed in HEK293T cell membrane using [14C]SAG substrate at 10 uM in detergent free solution by scintillation counting based radio-TLC assay; settings: HEK-293T
[7] = biological target: T4, Monoglyceride lipase (Homo sapiens) (UniProt Q99685); experiment: Inhibition of human N-terminal histidine tagged full length MAGL expressed in Escherichia coli at 10 uM by coumarin ester substrate fluorescence assay
T4 sequence (whole entry): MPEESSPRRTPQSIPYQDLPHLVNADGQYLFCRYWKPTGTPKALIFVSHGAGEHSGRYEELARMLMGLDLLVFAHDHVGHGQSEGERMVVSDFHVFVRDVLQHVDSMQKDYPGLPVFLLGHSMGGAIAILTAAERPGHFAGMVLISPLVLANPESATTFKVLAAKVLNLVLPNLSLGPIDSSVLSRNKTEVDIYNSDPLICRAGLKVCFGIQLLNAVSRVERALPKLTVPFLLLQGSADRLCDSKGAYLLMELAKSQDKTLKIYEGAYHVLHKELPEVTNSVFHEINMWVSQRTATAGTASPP

[8] = biological target: T5, Diacylglycerol lipase-alpha (Homo sapiens, UniProt Q9Y4D2); experiment: Inhibition of human DAGLalpha
T5 sequence (Q9Y4D2 whole entry): T2 sequence (whole entry)

[9] = species on record: Sus scrofa; experiment: Inhibition of porcine pancreatic lipase type 2 at 10 uM by FRET assay
[10] = biological target: T6, Diacylglycerol lipase-alpha (Mus musculus) (UniProt Q6WQJ1); experiment: Inhibition of mouse DAGLalpha expressed in HEK293T cell membrane using [14C]SAG substrate at 10 nM by scintillation counting based radio-TLC assay; type: cell membranes; settings: HEK-293T
T6 sequence (whole entry): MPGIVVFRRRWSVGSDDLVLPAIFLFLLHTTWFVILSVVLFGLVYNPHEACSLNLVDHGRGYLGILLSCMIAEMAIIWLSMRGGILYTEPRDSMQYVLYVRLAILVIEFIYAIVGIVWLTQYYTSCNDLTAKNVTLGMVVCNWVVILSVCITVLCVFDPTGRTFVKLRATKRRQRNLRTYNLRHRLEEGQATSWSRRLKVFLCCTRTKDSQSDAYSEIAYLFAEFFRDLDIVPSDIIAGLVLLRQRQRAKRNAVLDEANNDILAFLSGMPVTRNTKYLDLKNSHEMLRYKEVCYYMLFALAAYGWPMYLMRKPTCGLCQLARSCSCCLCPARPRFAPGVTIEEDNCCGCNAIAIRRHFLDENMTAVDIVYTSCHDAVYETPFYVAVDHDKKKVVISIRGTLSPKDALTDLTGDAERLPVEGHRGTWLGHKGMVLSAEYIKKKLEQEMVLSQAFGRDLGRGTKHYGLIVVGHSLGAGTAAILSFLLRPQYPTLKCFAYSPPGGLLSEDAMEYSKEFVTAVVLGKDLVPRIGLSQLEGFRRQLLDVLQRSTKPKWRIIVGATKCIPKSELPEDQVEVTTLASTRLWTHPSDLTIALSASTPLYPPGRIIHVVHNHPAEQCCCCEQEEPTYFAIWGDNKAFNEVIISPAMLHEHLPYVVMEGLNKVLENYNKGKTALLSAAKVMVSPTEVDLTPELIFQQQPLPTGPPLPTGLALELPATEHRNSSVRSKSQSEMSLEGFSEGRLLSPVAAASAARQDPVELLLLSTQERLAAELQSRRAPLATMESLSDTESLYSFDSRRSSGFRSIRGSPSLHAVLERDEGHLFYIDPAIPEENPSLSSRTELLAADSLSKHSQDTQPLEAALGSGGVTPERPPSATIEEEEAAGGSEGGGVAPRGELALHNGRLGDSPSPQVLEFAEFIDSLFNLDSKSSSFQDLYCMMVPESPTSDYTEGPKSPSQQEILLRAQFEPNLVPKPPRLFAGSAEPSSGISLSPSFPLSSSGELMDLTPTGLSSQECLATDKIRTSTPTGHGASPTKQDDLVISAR

[11] = biological target: T2, Diacylglycerol lipase-alpha (Homo sapiens); experiment: Inhibition of human DAGLalpha expressed in HEK293T cell membrane using [14C]SAG substrate at 10 uM in detergent free solution using JZL184 pretreated protein by scintillation counting based radio-TLC assay; type: cell membranes; settings: HEK-293T
Summary of the method: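 Same hDAGLα radio-TLC as above: Tris/CaCl2 pH 7.4, 15 min inhibitor preincubation at 37 °C, 20 μM [14C]SAG for 20 min at 37 °C, TLC with phosphorimaging, activity as (2-AG+AA)/total label.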

[12] = biological target: T2, Diacylglycerol lipase-alpha (Homo sapiens); experiment: Inhibition of human DAGLalpha expressed in HEK293T cell membrane using [14C]SAG substrate at 10 uM in presence of 0.015% Triton X-100 by scintillation counting based radio-TLC assay; type: cell membranes; settings: HEK-293T
Summary of the method: (§1)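 Sonicated HEK293T protein (100 μg) in 50 mM Tris pH 7.4 with 10 mM CaCl2. Inhibitor in DMSO (10% DMSO standard) preincubated 15 min at 37 °C. [14C]SAG was added to 20 μM final for 20 min at 37 °C, with Triton X-100 where the line states it. Quenched with 2:1 CHCl3/MeOH. Silica TLC in CHCl3/MeOH/NH4OH 86:14:0.75, then 12 h phosphorimaging. Activity = (2-AG+AA)/(2-AG+AA+SAG). Background-subtracted; n=1–2.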

[13] = biological target: T6, Diacylglycerol lipase-alpha (Mus musculus); experiment: Inhibition of mouse DAGLalpha expressed in HEK293T cell membrane using [14C]SAG substrate at 10000 nM by scintillation counting based radio-TLC assay; type: cell membranes; settings: HEK-293T
[14] = biological target: T2, Diacylglycerol lipase-alpha (Homo sapiens); experiment: Inhibition of human DAGLalpha expressed in HEK293T cell membrane using [14C]SAG substrate at 10 uM in presence of 0.05% Triton X-100 by […]; type: cell-based; settings: HEK-293T
[15] = biological target: T2, Diacylglycerol lipase-alpha (Homo sapiens); experiment: Inhibition of human DAGLalpha expressed in HEK293T cell membrane using [14C]SAG substrate at 10 uM in presence of 0.05% Triton X-100 by scintillation counting based radio-TLC assay; type: cell membranes; settings: HEK-293T; summary of the method: as §1
[16] = biological target: T3, Fatty-acid amide hydrolase 1 (Rattus norvegicus); experiment: Inhibition of rat histidine tagged FAAH expressed in Escherichia coli at 1 uM by coumarin ester substrate fluorescence assay
[17] = biological target: T4, Monoglyceride lipase (Homo sapiens); experiment: Inhibition of human N-terminal histidine tagged full length MAGL expressed in Escherichia coli at 100 nM by coumarin ester substrate fluorescence assay

Row | Structure (SMILES) | pIC50 [1] | inhibition [2] | inhibition [3] | inhibition [4] | inhibition [5] | inhibition [6] | inhibition [7] | pIC50 [8] | inhibition [9] | inhibition [10] | inhibition [11] | inhibition [12] | inhibition [13] | inhibition [14] | inhibition [15] | inhibition [16] | inhibition [17]
1 | O=C(NCCCCCCNC(=O)ON=C1CCCCC1)ON=C1CCCCC1 | 5.65 | 40% | 70% | 95% | < 0% | 30% | 22% | 4.19 | 78% |  |  |  |  |  |  |  | 
2 | O=C(N[C@H]1COC1=O)OCc1ccccc1 |  | 7% | 17% | 10% | < 0% | inactive | 13% |  | < 0% | inactive | < 0% |  |  |  |  |  | 
3 | CCCCCCCCCCCCCC1CC(=O)O1 (racemic) |  |  | 14% | 10% | < 0% |  | 4% |  | 38% |  |  | 45% | < 0% | 72% | 25% |  | 
4 | CCCCCCC[C@@H]1OC(=O)[C@H]1CCCCCC (racemic) |  | 69% |  | 79% | 67% |  | 55% |  | 96% |  |  | 37% |  |  |  |  | 
5 | CCCCCCC[C@H]1OC(=O)[C@H]1CCCCCC (racemic) |  | 65% |  | 94% | 33% |  | 100% |  | 94% |  |  | 25% |  |  |  | 13% | 66%
6 | O=S(=O)(F)Cc1ccccc1 [PHENYLMETHYLSULFONYLFLUORIDE] | 6.08 |  |  |  | < 0% |  |  |  |  | inactive |  |  |  |  |  |  | 
